The test system of data set [1] is MCF7. As to the kind of experiment: Cell cycle arrest in human MCF7 cells assessed as accumulation at G0/G1 phase at 8 nM after 24 hrs by DAPI-staining based FACS analysis (reference value: 65.5%). The data set is classed as functional. In general terms: Flow cytometry measures light scatter and fluorescence of single cells or particles in a stream.
Data set [2] concerns MCF7. In words: Cell cycle arrest in human MCF7 cells assessed as accumulation at S phase at 8 nM after 24 hrs by DAPI-staining based FACS analysis (reference value: 10.6%). The data set is classed as functional.
Data set [3] relates to MDA-MB-231. As to the kind of experiment: Cell cycle arrest in human MDA-MB-231 cells assessed as accumulation at subG1 phase at 8 nM after 24 hrs by DAPI-staining based FACS analysis (reference value: 4.1%). In kind it is functional.
For data set [4], the system named is MDA-MB-231. In words: Cell cycle arrest in human MDA-MB-231 cells assessed as accumulation at G0/G1 phase at 8 nM after 24 hrs by DAPI-staining based FACS analysis (reference value: 70.7%). The data set is classed as functional.
In data set [5] the test system is MDA-MB-468. As to the kind of experiment: Cell cycle arrest in human MDA-MB-468 cells assessed as accumulation at G2/M phase at 50 nM after 24 hrs by DAPI-staining based FACS analysis (reference value: 19.5%). In kind it is functional.
For data set [6], the system named is MDA-MB-468. In words: Cell cycle arrest in human MDA-MB-468 cells assessed as accumulation at S phase at 50 nM after 24 hrs by DAPI-staining based FACS analysis (reference value: 17%). The data set is classed as functional.
In data set [7] the test system is MDA-MB-468. As to the kind of experiment: Cell cycle arrest in human MDA-MB-468 cells assessed as accumulation at G0/G1 phase at 50 nM after 24 hrs by DAPI-staining based FACS analysis (reference value: 63.3%). The data set is classed as functional.
The next data set has as its target T1, Cytochrome P450 1A1 (Homo sapiens, UniProt P04798).
T1 sequence (P04798 whole entry): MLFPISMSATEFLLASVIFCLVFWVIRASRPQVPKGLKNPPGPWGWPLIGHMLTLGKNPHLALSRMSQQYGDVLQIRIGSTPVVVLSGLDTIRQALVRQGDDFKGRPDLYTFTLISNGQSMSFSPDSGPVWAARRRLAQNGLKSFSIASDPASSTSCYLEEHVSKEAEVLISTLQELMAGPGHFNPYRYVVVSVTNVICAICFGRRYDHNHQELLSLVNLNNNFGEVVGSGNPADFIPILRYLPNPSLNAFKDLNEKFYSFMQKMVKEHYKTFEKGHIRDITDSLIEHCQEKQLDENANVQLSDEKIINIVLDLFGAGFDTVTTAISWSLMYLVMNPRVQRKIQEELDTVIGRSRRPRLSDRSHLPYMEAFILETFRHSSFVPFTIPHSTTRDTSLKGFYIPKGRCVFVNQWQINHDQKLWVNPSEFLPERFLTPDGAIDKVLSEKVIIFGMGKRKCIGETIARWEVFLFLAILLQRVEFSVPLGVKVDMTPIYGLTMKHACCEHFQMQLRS
As to the kind of experiment: Prodrug activation assessed as human supersomes CYP1A1-mediated 3,4,5-trimethoxyphenyl 4-(2-oxoimidazolidin-1-yl)benzenesulfonate formation after 4 hrs by HPLC-MS analysis. In kind it is ADME. The note with it: recombinant enzyme.

Data set [8] has as its system MDA-MB-231. In words: Cell cycle arrest in human MDA-MB-231 cells assessed as accumulation at G0/G1 phase at 50 nM after 24 hrs by DAPI-staining based FACS analysis (reference value: 70.7%). The data set is classed as functional.
Data set [9] concerns MDA-MB-468. As to the kind of experiment: Cytotoxicity against human MDA-MB-468 cells after 72 hrs in presence of CYP1A1 inhibitor capsaicin by SRB assay. The data set is classed as functional, cell-based. The essentials: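 MDA-MB-468 cells co-incubated for 72 h with drug plus a subtoxic concentration of a CYP inhibitor. Viability read by SRB assay: TCA fixation, sulforhodamine B staining, absorbance at 530-565 nm.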
On the technique in general: The SRB assay estimates cell density from bound dye.

Active and inactive are the calls of the source. The rule behind the calls is not given here.

Consider `COc1cc(OS(=O)(=O)c2ccc(N3CCNC3=O)cc2)cc(OC)c1OC`, for which the Activity in the data set on MCF7 [1] is listed as 9.6%; in the data set on MCF7 [2] it was 10.7%; with MDA-MB-231 [3] it was 6.9%; in the data set with MDA-MB-231 [4], 7.3%.

For the compound `CCCCN1CCN(c2ccc(S(=O)(=O)Oc3cc(OC)c(OC)c(OC)c3)cc2)C1=O`, the Activity in the data set with MDA-MB-468 [5] was determined as 70.5%; with MDA-MB-468 [6], 15%; in the data set on MDA-MB-468 [7], 13.2%; with MDA-MB-231 [8], 73%. Besides, the Drug metabolism result on Cytochrome P450 1A1 is “Metabolite_Detected”. Besides, in the data set on MDA-MB-468 [9], the outcome was inactive.

(Values after ChEMBL document CHEMBL4014335, “Activation of Phenyl 4-(2-Oxo-3-alkylimidazolidin-1-yl)benzenesulfonates Prodrugs by CYP1A1 as New Antimitotics Targeting Breast Cancer Cells” (J Med Chem, 2017).)
